Reference: the EternaBench riboswitch data

Test system: MS2 coat protein
Test: apparent Kd, MS2 coat protein; higher = weaker binding; RNA-MaP array; FMN 200 µM where present
Method in brief: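 Stalled E. coli RNA polymerase transcribed each design on Illumina sequencing-chip clusters. The clusters were titrated with SNAP-549-labelled MS2 coat protein, starting at 0.7 or 1.5 nM and doubling up to 3 µM, first without ligand and then with constant ligand, in 100 mM Tris-HCl pH 7.5, 80 mM KCl, 4 mM MgCl2, BSA, DTT, yeast tRNA and Tween-20. Green signal was normalised to red-channel RNA signal and to the control-cluster median Fmax. The apparent Kd is the median of filtered binding-curve fits made for each cluster.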

[1] = designed as: ON switch for flavin mononucleotide, no ligand
[2] = ligand present: flavin mononucleotide, designed as: ON switch for flavin mononucleotide
[3] = designed as: OFF switch for flavin mononucleotide, no ligand
[4] = ligand present: flavin mononucleotide, designed as: OFF switch for flavin mononucleotide

Row | Sequence | apparent Kd [1] [nM] | apparent Kd [2] [nM] | apparent Kd [3] [nM] | apparent Kd [4] [nM]
1 | GCAUGAGACUAAGGAUAUGAUGUACCUAUAUGUGACAUGAGGAUCACCCAUGUGGUAAGUAUGAUUCAGAAGGUAGAGACAUGC | 33.7 | 21.3 |  | 
2 | UUGGACGUCGUAGGAUAUGUAAGAUAUUCCUACAUGAGGAUCACCCAUGUUGACAUGGAAGAAGGACAGAAGGACGAUGUCCAU | 6.47 | 4.87 |  | 
3 | CUAAGACGAUGUCACGUUGUCGGGACAGAAGGCACGUACAUGAGGAUCACCCAUGUAAAACACAGUGAGGAUAUGUACCUGCGA | 30.8 | 8.1 |  | 
4 | AAUAAACUCACAGGAUAUAGCAUAGGUCGCGUGAACUUACAGGCGACUAUGCUAGAAGGGUGACCACAUGAGGAUCACCCAUGU | 734 | 145 |  | 
5 | UGCAUGCUAGGAUAUACGAAACAUUAGGGUUCUUCGUAUGAACAUGAGGAUCACCCAUGUAGAAGGAGCGUGCU |  |  | 35.5 | 191
6 | GGGUAGAUCCGAGGAUAUACAAUCCGGAAACGGUACAUGAGGAUCACCCAUGUAGAAGGCGGAUCUACAGGUACUAAAGUAGGG |  |  | 16 | 14.2
7 | GGACAUCCCACAGGAUAUGCUGGACUUUGUCCAGCAGAAGGGUGAAAACAUGAGGAUCACCCAUGUAGGAUGUCCAUAUUUAAU | 112 | 643 |  | 
8 | UUAUUAUAUGUAGGAUAUGCAUAUUAUUAUUAUGCAGAAGGACAUGAGGAUCACCCAUGUAUAUUGUUGUUGUAUAUUAUAUAU |  |  | 25.1 | 30.4
9 | AAAAAAAAAGUAGAGGAUAUCCGAGUGGUAACAUGAGGAUCACCCAUGUGAAGAAAGGAAGAUGAGGAGAAGGCUACAAAAAAAAA | 47.5 | 21.9 |  | 
10 | GGAUAGGACAGAGGAUAUACGUGCUAGAGAUACUAGCAAAAUUUUCUCACAUGAGGAUCACCCAUGUAGAAGGCUGUCCUAUCG |  |  | 5.08 | 17.4
11 | GGAACUCAUGUAGGAUAUGCAUGGCGAAGCUACGCAGAAGGACAUGAGGAUCACCCAUGUUCUAGCGUCUGAGUACAGAUGCAA |  |  | 126 | 178
12 | AUAUUUGUUUAGAAGGACAUGAGGAUCACCCAUGUCGCUGGGCGCGGGAAACCGUGCGCGGCCAUGUAGGAUAUAGGGAGAUAU |  |  | 38.7 | 24.3
13 | GCUAGGAAUGUCAGGAUAUGCUGUACCUUGGUACAGCAGAAGGGACAUGAGGAUCACCCAUGUGCUAACCUAGC |  |  | 29.6 | 130
14 | CGAACUAAGUAGAAGGCUGUCUUAAAAUAGGACAGAGGAUAUACAUGAGGAUCACCCAUGUACUCCUUUAAUAAGUUCGAAAUA |  |  | 5.22 | 6.13
15 | AACAGCUCGUCAGGAUAUAUUAUAUUUAUAUGGCUGAAUGUACAUGAGGAUCACCCAUGUAGUUUGUAGAAGGGACGAGCUGAA |  |  | 11.6 | 18.9
16 | AGUGUUGGAGGAUAUACAUGAGGAUCACCCAUGUACAUCACACAGUAUAUGAAACCAUGUAGAAGGCCAAUACA |  |  | 55.8 | 73.8
17 | UGUUGUAUUACAGGAUAUCUAGUAUUUUUAUCUAGAGAAGGGUAUUCACAUGAGGAUCACCCAUGUAUAUACGAGGAAGUUGUG | 33.1 | 33.2 |  | 
18 | AUUAUAAAGUCAGGAUAUCGGUUUAUAAUAUUACGAGAAGGGACAUGAGGAUCACCCAUGUAUUAACACUACUAUGUCAACUAA |  |  | 46.6 | 43.4
19 | UGCUGGUGACAGCAUCCAUCAAAACAUGAGGAUCACCCAUGUAGAAGGCUGUACGGUUACCGUACAGAGGAUAUACAAUGAUGG |  |  | 7.27 | 8.69
20 | GUAGAGGAUUGAGGAUAUGCAGAGAGAUCAUGCGCGUCGCGCACAUGAGGAUCACCCAUGUAAGAGCAGAAGGUAACUAUGAAC |  |  | 66.8 | 43.4
21 | AUAAUGCGAGGAUAUACAUGAGGAUCACCCAUGUAAUUCCAUCGGAGAGCCACAUUUCGUAGAAGGUGCAUUUA |  |  | 15.4 | 15.4

Row | Sequence | apparent Kd [1] [nM] | apparent Kd [2] [nM] | apparent Kd [3] [nM] | apparent Kd [4] [nM]
22 | GAAGGCUGGUAGAAGGAUCCUCACAUGAGGAUCACCCAUGUAACAGCGGAUAGGAUAUACCGUCUUUCACGUUGGUCUCCCUAA | 370 | 25.3 |  | 
23 | UCUUUACUGGUCAGGAUAUACAUUCGCUACUCCUUGUAGAAGGGACAUGAGGAUCACCCAUGUACUUUACAUUC |  |  | 18.5 | 19.5
24 | AGGAUCCUAUCAAGACAAAUGUACAUGAGGAUCACCCAUGUGCAGGAUAUAGCUAGUUACGGUGGCUAGAAGGGCACACCAAAA |  |  | 6.72 | 14.3
25 | CCUGUGUGAGGAUAUGUACUGCUCCUGUCCAACAGUGUAGAGCAGAAGGCACAUGAGGAUCACCCAUGUGAAAA |  |  | 26.2 | 23.1
26 | ACAUUUGGAGGAUAUACCGCUAAGUCAAAUGCAGACCUCCCACAUGAGGAUCACCCAUGUAGAAGGUCAUCUGG |  |  | 17.1 | 17.6
27 | GCUGCGCGAGGAUAUGCGGUUCGCGCUGUGGCCCGUGGCGCACAUGAGGAUCACCCAUGUAGAAGGCGUGCGGG |  |  | 12.2 | 13.1
28 | CCUAUGUGAGGAUAUCACUGGUCUUUUCAUUAGAUGAUCAGUGAGAAGGCACAUGAGGAUCACCCAUGUCAGUG |  |  | 90.7 | 26.7
29 | UCGCUGCGAGGAUAUACGUGCGCGCGCGCGCGCGCGCGCGUACAUGAGGAUCACCCAUGUAGAAGGCGCGCUGC |  |  | 17.1 | 17.1
30 | AAGCUUGAUCCUCGUGUAUACAUGAGGAUCACCCAUGUGACGCAGGAUAUAGGCGUGUUAGUAGCCUAGAAGGGCGAGCAGCGA |  |  | 128 | 73.5
31 | GUAGCAUACCGAGGAUAUUCAUACCGGAAACGGACAUGAGGAUCACCCAUGUAGCGAAAGCUUUGGGAGAAGGCGGAAUGCUAC | 905 | 33.9 |  | 
32 | CUCUAUCAUGUAGGAUAUGCGUGUCGAAGCUAUGCAGAAGGACAUGAGGAUCACCCAUGUCUUUCUGUCUGCGGACGGACAGGG |  |  | 14.9 | 18.2
33 | CCCAGAGCGUAAGGAUAUACAUGAGGAUCACCCAUGUCUACAAUAAUAGUACUAUAUGAAGUCGUGUAGAAGGUACGCGCAGGU |  |  | 41.2 | 119
34 | CCUUUGAAGAUCCUAGAUUUCGACAUGAGGAUCACCCAUGUGCAGGAUAUCGUGCCAGUGAUGUGCGAGAAGGGCAGUCUCUGC |  |  | 50.8 | 55
35 | UCGAUGCUAGGAUAUACUUAUAAAACCACUGUAGAGUCCUCACAUGAGGAUCACCCAUGUAGAAGGAGCAUCUA |  |  | 25.9 | 46.4
36 | GUGGUACAUGAGGAUCACCCAUGUCAGGAUAUCGUGUGUUUUUUUUCGGCCGCGCGUGCGAGAAGGGACGUCUU |  |  | 19.6 | 19.4
37 | AGGAGGUUAGGAUAUGCUGCUCGUCACUUGCGUGAUGAGUAGCAGAAGGGACAUGAGGAUCACCCAUGUAAAAA |  |  | 48.5 | 28.1
38 | ACGCAUUGCCUUUGGUAGUGCGUUACAUGAGGAUCACCCAUGUAGGAUAUGGUAGGCAAAGCUUACCAGAAGGACAUGAUAAUU |  |  | 49.5 | 238
39 | GUAGCUAUCGGAGGAUAUUCAUGAUACAUGAGGAUCACCCAUGUUAAAGUGGGAGAAGGCCGAUAGCUACAAGAGCGAAAGCUC | 44.8 | 6.87 |  | 
40 | CCAUGGCAUGUAGGAUAUGUCUGACAAAGUCAGACAGAAGGACAUGAGGAUCACCCAUGUAAACCGAAAGGAACAUAGCCAUGG |  |  | 6.54 | 7.3
41 | GCGUUGUACGAGAAGGCCAAUACAUGAGGAUCACCCAUGUUAAGUUGUUUUGGAGGAUAUCGAUCACCUACAAUAAUGCAACGC |  |  | 6.83 | 5.9
42 | GGUGGACAUGAGGAUCACCCAUGUGAGGAUAUCGGCUAUCUACUCGCUGACGGUUGCUCGAGAAGGCACAUUGU |  |  | 126 | 206
